Reference: ChEMBL document CHEMBL3102834, “Discovery of 5-substituted pyrrolo[2,3-d]pyrimidine antifolates as dual-acting inhibitors of glycinamide ribonucleotide formyltransferase and 5-aminoimidazole-4-carboxamide ribonucleotide formyltransferase in de novo purine nucleotide biosynthesis: implications of inhibiting …” (J Med Chem, 2013)
Calls of active or inactive are those of the source. No cut-off for these calls is given here.

Legend:
[1] = Cytotoxicity against chinese hamster R2(VC) cells after 96 hrs by CellTitre-Blue fluorescence assay; type: functional, cell-based; settings: Cricetulus griseus
Summary of the method: (§1)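 CHO sublines were grown in FF-RPMI/DFBS; transfectants were maintained with G418. Cells were exposed to antifolate (0–1 μM) for 96 h at 37 °C with 2 nM LCV (RT16) or 25 nM LCV (R2/PCFT4). PC43-10 cells were grown in standard RPMI1640/DFBS instead. FRα specificity was tested by adding 200 nM folic acid. Viable cells were read by CellTiter-Blue fluorescence (ex 560/em 590), and IC50 was taken from dose–response curves; means of 3–10 experiments.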

R2 [2] = assay: Cytotoxicity against chinese hamster R2 cells expressing human PCFT4 after 96 hrs by CellTitre-Blue fluorescence assay; type: functional, cell-based, Cricetulus griseus; settings: R2, 96 h
KB [3] = assay: Cytotoxicity against human KB cells at 10 mM after 96 hrs by CellTitre-Blue fluorescence assay; type: functional; settings: read-out: GI
Summary of the method: (§2)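 KB cells were exposed for 96 h at 37 °C to metformin (0–10 mM) or AICA (0–2 mM) in FF-RPMI/DFBS with 2 nM LCV. Growth was read by CellTiter-Blue fluorescence relative to drug-free cells.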

[4] = target: Bifunctional purine biosynthesis protein ATIC (Homo sapiens) (UniProt P31939); assay: Inhibition of AICARFTase in human KB cells assessed as phosphorylated AMPK at 10 mM after 48 hrs by Western blot analysis; type: cell-based
Chain of Bifunctional purine biosynthesis protein ATIC (Homo sapiens) (P31939 whole entry, looked up): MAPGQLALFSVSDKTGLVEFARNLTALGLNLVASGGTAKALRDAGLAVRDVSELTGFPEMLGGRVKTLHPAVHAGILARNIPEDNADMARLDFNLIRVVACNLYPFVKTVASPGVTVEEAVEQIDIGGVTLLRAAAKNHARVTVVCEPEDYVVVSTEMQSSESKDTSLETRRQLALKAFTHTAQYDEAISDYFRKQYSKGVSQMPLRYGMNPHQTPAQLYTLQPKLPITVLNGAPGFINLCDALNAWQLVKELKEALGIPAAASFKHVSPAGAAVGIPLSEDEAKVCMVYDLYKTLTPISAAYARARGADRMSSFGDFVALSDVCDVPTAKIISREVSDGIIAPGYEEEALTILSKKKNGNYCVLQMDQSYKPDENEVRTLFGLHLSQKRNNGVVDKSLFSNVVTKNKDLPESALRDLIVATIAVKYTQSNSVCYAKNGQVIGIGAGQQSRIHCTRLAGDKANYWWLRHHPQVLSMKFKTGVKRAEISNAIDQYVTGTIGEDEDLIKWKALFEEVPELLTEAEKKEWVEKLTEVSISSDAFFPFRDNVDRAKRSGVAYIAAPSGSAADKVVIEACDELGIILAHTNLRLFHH
Summary of the method: (§3)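 KB cells were treated for 48 h with 10 μM thymidine, or with AMPK activators (metformin 10 mM, AICA 1 mM, AICAR 1 mM) against a water/DMSO vehicle. Cells were sonicated in 10 mM Tris-HCl pH 7.0 with protease/phosphatase inhibitors. 90 μg protein was run on 4–20% SDS gels and blotted for phospho-AMPK, total AMPK and β-actin, with infrared detection.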

[5] = Cytotoxicity against chinese hamster RT16 cells expressing human FRalpha after 96 hrs by CellTitre-Blue fluorescence assay in presence of folic acid; type: functional, cell-based; settings: Cricetulus griseus, RT16, 96 h; summary of the method: as §1
R2 [6] = assay: Cytotoxicity against chinese hamster R2 cells after 96 hrs by CellTitre-Blue fluorescence assay; settings: Cricetulus griseus, R2, 96 h
KB [7] = assay: Cytotoxicity against human KB cells at 1 mM after 96 hrs by CellTitre-Blue fluorescence assay; type: functional; settings: read-out: GI; summary of the method: as §2
[8] = target: Bifunctional purine biosynthesis protein ATIC (Homo sapiens) (UniProt P31939); assay: Inhibition of AICARFTase in human KB cells assessed as phosphorylated AMPK at 1 mM after 48 hrs by Western blot analysis; type: cell-based; summary of the method: as §3
KB [9] = assay: Cytotoxicity against human KB cells expressing human RFC/FRalpha/PCFT after 96 hrs by CellTitre-Blue fluorescence assay in presence of AICA; type: functional, cell-based
Summary of the method: (§4)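 KB cells were grown in FF-RPMI with DFBS and 2 nM LCV, exposed to antifolate (0–1 μM) for 96 h at 37 °C, and read by CellTiter-Blue fluorescence. IC50 was taken from dose–response curves relative to untreated cells. Protection arms added adenosine 60 μM, thymidine 10 μM, AICA 320 μM, or folic acid 200 nM. Means of 3–10 experiments.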

KB [10] = assay: Cytotoxicity against human KB cells expressing human RFC/FRalpha/PCFT after 96 hrs by CellTitre-Blue fluorescence assay in presence of adenosine; type: functional, cell-based; summary of the method: as §4
KB [11] = assay: Cytotoxicity against human KB cells expressing human RFC/FRalpha/PCFT after 96 hrs by CellTitre-Blue fluorescence assay in presence of thymidine; type: functional, cell-based; summary of the method: as §4

SMILES	IC50 [1] [nM]	IC50 (R2 [2]) [nM]	IC50 [5] [nM]	IC50 (R2 [6]) [nM]	also measured
Nc1nc2[nH]c(CCCCCc3ccc(C(=O)N[C@@H](CCC(=O)O)C(=O)O)cc3)cc2c(=O)[nH]1	> 1000	> 1000	–	–	–
CN(C)C(=N)NC(=N)N [METFORMIN]	–	–	–	–	inhibition of growth at 10000 µM (KB [3]): 32%; inhibition [4]: inactive
Nc1nc2[nH]cc(CCCCCCc3ccc(C(=O)N[C@@H](CCC(=O)O)C(=O)O)cc3)c2c(=O)[nH]1	> 1000	> 1000	> 1000	> 1000	–
NC(=O)c1[nH]cnc1N	–	–	–	–	inhibition of growth at 1000 µM (KB [7]): 20%; inhibition [8]: inactive
Nc1nc2[nH]cc(CCCc3ccc(C(=O)N[C@@H](CCC(=O)O)C(=O)O)cc3)c2c(=O)[nH]1	> 1000	–	> 1000	> 1000	Activity (KB [9]): Active; Activity (KB [10]): inactive; Activity (KB [11]): Active
Nc1nc2[nH]cc(Cc3ccc(C(=O)N[C@@H](CCC(=O)O)C(=O)O)cc3)c2c(=O)[nH]1	> 1000	> 1000	> 1000	> 1000	–
Cc1nc(=O)c2cc(CN(C)c3ccc(C(=O)N[C@@H](CCC(=O)O)C(=O)O)s3)ccc2[nH]1 [RALTITREXED]	> 1000	–	–	–	–
